Assay results published in ChEMBL document CHEMBL1157799, “Creating an antibacterial with in vivo efficacy: synthesis and characterization of potent inhibitors of the bacterial cell division protein FtsZ with improved pharmaceutical properties” (J Med Chem, 2010).
Converted amounts (≈) assume the structure as drawn.

Tests used:
[1] = target: T1, Cell division protein FtsZ (Staphylococcus aureus) (UniProt P0A031); experiment: Inhibition of Staphylococcus aureus ATCC 29213 FtsZ assessed as lowest drug level required for ballooning of cells by light microscopy
T1 sequence (whole entry): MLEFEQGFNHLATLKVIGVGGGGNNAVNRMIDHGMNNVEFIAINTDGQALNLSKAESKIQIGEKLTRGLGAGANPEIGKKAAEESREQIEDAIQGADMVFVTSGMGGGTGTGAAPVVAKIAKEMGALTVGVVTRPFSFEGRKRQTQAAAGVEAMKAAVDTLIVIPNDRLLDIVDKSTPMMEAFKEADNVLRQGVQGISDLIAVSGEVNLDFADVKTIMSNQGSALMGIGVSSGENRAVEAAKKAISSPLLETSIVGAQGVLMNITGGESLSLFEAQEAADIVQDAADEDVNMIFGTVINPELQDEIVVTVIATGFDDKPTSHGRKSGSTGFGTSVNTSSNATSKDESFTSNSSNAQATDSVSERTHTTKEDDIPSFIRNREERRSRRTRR
Procedure, shortened: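 Cocci examined by light microscopy for morphology. Value is the lowest concentration at which ballooning appears; WT is recorded when morphology is unchanged.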

Staphylococcus aureus [2] = experiment: Antibacterial activity against Staphylococcus aureus ATCC 29213 by broth microdilution assay in presence of 2% bovine serum albumin; assay type: functional
Procedure, shortened: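 Broth microdilution MIC per CLSI recommendations, with 2% w/v bovine serum albumin added to the assay medium to track the effect of protein on antibacterial activity.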

Staphylococcus aureus [3] = experiment: Antibacterial activity against Staphylococcus aureus ATCC 29213 by broth microdilution assay; assay type: functional
Procedure, shortened: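 Broth microdilution MIC per CLSI recommendations; reproducibility within one 2-fold dilution of the end point.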

Plasma = experiment: Plasma protein binding in mouse at 10 uM by equilibrium dialysis; assay type: ADME, cell-free
Procedure, shortened: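 Binding to plasma measured by equilibrium dialysis of a 10 µM compound solution. Reported as fraction unbound or percent bound.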

Row | SMILES | Activity [1] [µg/mL] | MIC (Staphylococcus aureus [2]) [µg/mL] | MIC [1] [µg/mL] | MIC (Staphylococcus aureus [3]) [µg/mL] | PPB (Plasma) [%]
1 | CCCc1ccc2sc(COc3ccc(F)c(C(N)=O)c3F)nc2c1 | 0.125 | – | – | – | –
2 | NC(=O)c1c(F)ccc(OCc2nc3ccccc3s2)c1F | – | 8 | 4 (≈ 12.5 µM) | 2 (≈ 6.24 µM) | –
3 | COc1cc2nc(COc3ccc(F)c(C(N)=O)c3F)sc2nc1Cl | – | > 64 | – | 16 (≈ 41.5 µM) | –
4 | COc1cccc2sc(COc3ccc(F)c(C(N)=O)c3F)nc12 | 64 | – | – | 16 (≈ 45.7 µM) | –
5 | NC(=O)c1ccc2sc(COc3ccc(F)c(C(N)=O)c3F)nc2c1 | – | – | – | > 64 | –
6 | NC(=O)c1c(F)ccc(OCc2nc3c(Cl)cccc3s2)c1F | 8 | – | – | 16 (≈ 45.1 µM) | –
7 | Cc1ccc2nc(COc3ccc(F)c(C(N)=O)c3F)sc2c1 | – | – | – | 8 (≈ 23.9 µM) | –
8 | NC(=O)c1c(F)ccc(OCc2nc3ccc(-c4ccccc4)cc3s2)c1F | – | – | – | > 256 | –
9 | COc1ccc2sc(COc3ccc(F)c(C(N)=O)c3F)nc2c1 | 2 | – | – | – | –
10 | NC(=O)c1c(F)ccc(OCc2nc3cc(Br)ccc3s2)c1F | 0.25 | – | – | 0.125 (≈ 0.313 µM) | –
11 | COC(=O)c1ccc2sc(COc3ccc(F)c(C(N)=O)c3F)nc2c1 | 2 | – | – | 1 (≈ 2.64 µM) | –
12 | NC(=O)c1c(F)ccc(OCc2nc3cccc(Cl)c3s2)c1F | 8 | – | – | 4 (≈ 11.3 µM) | –
13 | NC(=O)c1c(F)ccc(OCc2nc3ccc(Cl)cc3s2)c1F | 8 | – | – | 4 (≈ 11.3 µM) | –
14 | NC(=O)c1c(F)ccc(OCc2nc3cc(-c4ccccc4)ccc3s2)c1F | 0.5 | – | – | 0.25 (≈ 0.631 µM) | 99.2
15 | NC(=O)c1c(F)ccc(OCc2nc3cc(C(=O)O)ccc3s2)c1F | – | – | – | > 64 | –
16 | CCOc1cnc2sc(COc3ccc(F)c(C(N)=O)c3F)nc2c1 | – | 0.25 | – | 0.125 (≈ 0.342 µM) | 89.9
17 | NC(=O)c1c(F)ccc(OCc2nc3cc(O)ccc3s2)c1F | 64 | – | – | 32 (≈ 95.1 µM) | –
18 | Cc1cccc(COc2ccc(F)c(C(N)=O)c2F)n1 | – | 64 | 32 (≈ 115 µM) | – | –
19 | NC(=O)c1c(F)ccc(OCCn2cccn2)c1F | – | 256 | – | 256 (≈ 958 µM) | –
20 | Cc1csc(COc2ccc(F)c(C(N)=O)c2F)c1 | – | 128 | 32 (≈ 113 µM) | – | –
